# Assays:
# Mus musculus = assay: Toxicity in ip dosed CD1 mouse; format: organism-based; settings: in vivo
# Summary of the method: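 MTD in CD-1 homozygous nude mice after single i.p. doses (HCl salts in saline, 5% DMSO/saline or lactate buffer pH 4.0), escalated in 1.33-fold increments. MTD taken as the highest dose causing no death, no body weight loss >15% and no other severe morbidity in any of 6 mice.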
# HT-29 [1] = assay: Ratio of IC50 for HT29 cells under oxic conditions to hypoxic conditions after 4 hrs; format: functional, Homo sapiens
# HT-29 [2] = assay: Effect on human HT29 cells under hypoxic conditions assessed as drug level causing 10% clonogenic survival; format: functional
# Summary of the method: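 HT29 suspensions (1 or 2 × 10^6 cells/mL) in serum-free medium were stirred under 5% CO2/95% N2 for 90 min. Drug was added from deoxygenated DMSO stock at a level giving about 10% survival at 1 h, and samples were taken up to 3 h. Clonogenic survival (14 days, methylene blue) was fitted with the HPLC concentration–time data, and the 10% survival exposure was interpolated.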
# HT-29 [3] = assay: Antitumor activity against human HT29 cells implanted in CD1 mouse at 562 umol/kg, ip administered 5 mins after irradiation by excision assay relative to radiation alone; format: functional
# Summary of the method: (§1)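 Hypoxic-cell excision assay in HT29 xenografts in CD-1 homozygous nude mice. Mice received 20 Gy γ radiation to sterilize oxic tumor cells, then a single i.p. drug dose (HCl salt in saline, 5% DMSO/saline or pH 4.0 lactate buffer) 5 min later. Tumors excised at 18 h and plated for clonogens/g. Log cell kill = log(clonogens/g, radiation only) − log(clonogens/g, radiation plus drug).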
# [4] = AUC in CD1 mouse at 562 umol/kg, ip; format: ADME, organism-based; settings: plasma
# Summary of the method: (§2)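 Single i.p. dose to CD-1 homozygous nude mice, drug as HCl salt in 0.9% saline, 5% DMSO/saline or lactate buffer (pH 4.0). Plasma total drug measured by HPLC at 75 or 100% of MTD (MTD from 1.33-fold dose steps, 6 mice). Noncompartmental analysis gave AUC, Cmax and t1/2.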
# SiHa [5] = assay: Ratio of IC50 for SiHa cells under oxic conditions to hypoxic conditions after 4 hrs; format: functional, Homo sapiens
# HT-29 [6] = assay: Antitumor activity against human HT29 cells implanted in CD1 mouse assessed as clonogenic survival at 562 umol/kg, ip after 18 hrs relative to control; format: functional
# Summary of the method: (§3)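 HT29 xenografts in CD-1 homozygous nude mice; single i.p. dose of drug alone, formulated as the HCl salt in 0.9% saline, 5% DMSO/saline or lactate buffer (pH 4.0). Tumors excised 18 h later, dissociated to single-cell suspensions and plated. Clonogens/g of tumor counted; surviving fraction = treated/control clonogens/g.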
# [7] = Solubility in culture medium in presence of 5% fetal calf serum; format: physicochemical; settings: culture medium with 5% fetal calf serum
# SiHa [8] = assay: Cytotoxicity against human SiHa cells under hypoxic conditions after 4 hrs; format: functional, cell-based
# [9] = Half life in CD1 mouse at 562 umol/kg, ip; format: ADME, organism-based; settings: in vivo; summary of the method: as §2
# HT-29 [10] = assay: Cytotoxicity against human HT29 cells under hypoxic conditions after 4 hrs; format: functional, cell-based; settings: HT-29, 4 h
# [11] = Half life in CD1 mouse at 421 umol/kg, ip; format: ADME, organism-based; settings: in vivo; summary of the method: as §2
# [12] = AUC in CD1 mouse at 421 umol/kg, ip; format: ADME, organism-based; settings: plasma; summary of the method: as §2
# HT-29 [13] = assay: Diffusion coefficient, D in HT29 multicellular layers; format: ADME, cell-based; settings: human
# Summary of the method: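 HT29 multicellular layers were grown 3 days on collagen-coated Teflon membranes, equilibrated 60 min under 95% O2/5% CO2 at 37 °C, then placed in a diffusion chamber. Donor and receiver were sampled up to 5 h and assayed by HPLC. D came from fitting both profiles to a Fickian model with membrane and MCL in series, corrected by support-only Ds.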
# [14] = Cmax in CD1 mouse at 421 umol/kg, ip; format: ADME, organism-based; design: dose 421 umol/kg, route intraperitoneal; settings: in vivo; summary of the method: as §2
# [15] = Cmax in CD1 mouse at 562 umol/kg, ip; format: ADME, organism-based; design: dose 562 umol/kg, route intraperitoneal; settings: in vivo; summary of the method: as §2
# [16] = Half life in CD1 mouse at 1000 umol/kg, ip; format: ADME, organism-based; settings: in vivo; summary of the method: as §2
# [17] = AUC in CD1 mouse at 1000 umol/kg, ip; format: ADME, organism-based; settings: plasma; summary of the method: as §2
# HT-29 [18] = assay: Antitumor activity against human HT29 cells implanted in CD1 mouse assessed as clonogenic survival at 1000 umol/kg, ip after 18 hrs relative to control; format: functional; summary of the method: as §3
# HT-29 [19] = assay: Antitumor activity against human HT29 cells implanted in CD1 mouse at 1000 umol/kg, ip administered 5 mins after irradiation by excision assay relative to radiation alone; format: functional; summary of the method: as §1
# [20] = Cmax in CD1 mouse at 1000 umol/kg, ip; format: ADME, organism-based; design: dose 1000 umol/kg, route intraperitoneal; settings: in vivo; summary of the method: as §2
# [21] = Cmax in CD1 mouse at 750 umol/kg, ip; format: ADME, organism-based; design: dose 750 umol/kg, route intraperitoneal; settings: in vivo; summary of the method: as §2
# HT-29 [22] = assay: Antitumor activity against human HT29 cells implanted in CD1 mouse assessed as clonogenic survival at 750 umol/kg, ip after 18 hrs relative to control; format: functional; summary of the method: as §3
# [23] = Half life in CD1 mouse at 750 umol/kg, ip; format: ADME, organism-based; settings: in vivo; summary of the method: as §2
# HT-29 [24] = assay: Antitumor activity against human HT29 cells implanted in CD1 mouse at 750 umol/kg, ip administered 5 mins after irradiation by excision assay relative to radiation alone; format: functional; summary of the method: as §1
# [25] = AUC in CD1 mouse at 750 umol/kg, ip; format: ADME, organism-based; settings: plasma; summary of the method: as §2
# [26] = Cmax in CD1 mouse at 237 umol/kg, ip; format: ADME, organism-based; design: dose 237 umol/kg, route intraperitoneal; settings: in vivo; summary of the method: as §2
# [27] = Half life in CD1 mouse at 237 umol/kg, ip; format: ADME, organism-based; settings: in vivo; summary of the method: as §2
# [28] = AUC in CD1 mouse at 237 umol/kg, ip; format: ADME, organism-based; settings: plasma; summary of the method: as §2
Compound,MTD (Mus musculus),Ratio IC50 (HT-29 [1]),Activity (HT-29 [2]) [µM·h],Ratio IC50 (SiHa [5]),solubility [7] [mM],IC50 (SiHa [8]) [µM],IC50 (HT-29 [10]) [µM],D (HT-29 [13]) [cm²/s],half-life [16] [min],AUC [17] [µM·h],LCK (HT-29 [18]),LCK (HT-29 [19]),also measured
COCCOc1ccc2c(c1)[n+]([O-])c(NCCN(C)C)n[n+]2[O-],1330 µM/g,117,51.8,401,> 51,1.6,5,,,,,,LCK (HT-29 [3]): 0.3; AUC [4]: 257 µM·h; LCK (HT-29 [6]): -0.08; half-life [9]: 44.9 min
CN(C)CCNc1n[n+]([O-])c2ccc(C(C)(C)C)cc2[n+]1[O-],421 µmol/kg,99,11.4,78,38,1.1,3.7,8.63e-07,,,,,half-life [11]: 12.5 min; AUC [12]: 9.73 µM·h; Cmax [14]: 16.1 µM
Cc1ccc2c(c1)[n+]([O-])c(NCCN1C(C)CCCC1C)n[n+]2[O-] (stereo not given),421 µmol/kg,126,15.4,159,48,0.8,2.8,9.45e-07,,,,,half-life [11]: 19.1 min; AUC [12]: 18.3 µM·h; Cmax [14]: 19.6 µM
[O-][n+]1nc(NCCN2CCOCC2)[n+]([O-])c2ccccc21,562 µmol/kg,34,47.5,44,> 49,6.6,17.3,3.63e-07,,,,,Cmax [15]: 160 µM; LCK (HT-29 [3]): 0.6; AUC [4]: 105 µM·h; LCK (HT-29 [6]): 0.29; half-life [9]: 16.5 min
CN(C)CCNc1n[n+]([O-])c2ccc(OCC3CC3)cc2[n+]1[O-],750 µM/g,35,45.1,101,43,2.1,3.8,,33.9,51.3,-0.14,-0.06,
COc1ccc2c(c1)[n+]([O-])c(NCCN(C)C)n[n+]2[O-],1000 µmol/kg,89,26.1,232,46,2.9,7.7,2.32e-07,51.5,240,0.15,1.84,Cmax [20]: 157 µM
CCc1ccc2c(c1)[n+]([O-])c(NCCCN1CCOCC1)n[n+]2[O-],1000 µmol/kg,>36,56.5,66,55,5.6,10.4,,,,,,Cmax [21]: 139 µM; LCK (HT-29 [22]): 0.13; half-life [23]: 24.9 min; LCK (HT-29 [24]): 0.82; AUC [25]: 94.8 µM·h
CC(C)Oc1ccc2c(c1)[n+]([O-])c(NCCN(C)C)n[n+]2[O-],1330 µmol/kg,162,22.3,31,> 55,3.2,6.2,,26.1,102,-0.17,0.53,Cmax [20]: 123 µM
CCOc1ccc2c(c1)[n+]([O-])c(NCCN1CCCCC1)n[n+]2[O-],316 µmol/kg,116,36.3,169,> 49,1.7,2.2,,,,,,Cmax [26]: 9.8 µM; half-life [27]: 40.1 min; AUC [28]: 10.7 µM·h
Cc1ccc2c(c1)[n+]([O-])c(NCCN1CCCCC1)n[n+]2[O-],237 µmol/kg,58,9.4,75,45,2.2,4,7.49e-07,,,,,Cmax [26]: 14.9 µM; half-life [27]: 16.6 min; AUC [28]: 13.8 µM·h

# — ChEMBL document CHEMBL1138329, “Pharmacokinetic/pharmacodynamic model-guided identification of hypoxia-selective 1,2,4-benzotriazine 1,4-dioxides with antitumor activity: the role of extravascular transport” (J Med Chem, 2007)
